Experimental data: ChEMBL document CHEMBL1139544, “Potent, orally active corticotropin-releasing factor receptor-1 antagonists containing a tricyclic pyrrolopyridine or pyrazolopyridine core” (J Med Chem, 2005)
Values belong to the compound of their own block, whether it stands above or below them.

Tests used:
[1] = target: T1, Corticotropin-releasing factor receptor 1 (Homo sapiens, UniProt P34998); assay: Inhibition of [125I]sauvagine binding to corticotropin releasing factor receptor 1 expressed in LtK- cells; Not active (<30% inhibition at 10 uM); format: cell-based
T1 sequence (P34998 whole entry): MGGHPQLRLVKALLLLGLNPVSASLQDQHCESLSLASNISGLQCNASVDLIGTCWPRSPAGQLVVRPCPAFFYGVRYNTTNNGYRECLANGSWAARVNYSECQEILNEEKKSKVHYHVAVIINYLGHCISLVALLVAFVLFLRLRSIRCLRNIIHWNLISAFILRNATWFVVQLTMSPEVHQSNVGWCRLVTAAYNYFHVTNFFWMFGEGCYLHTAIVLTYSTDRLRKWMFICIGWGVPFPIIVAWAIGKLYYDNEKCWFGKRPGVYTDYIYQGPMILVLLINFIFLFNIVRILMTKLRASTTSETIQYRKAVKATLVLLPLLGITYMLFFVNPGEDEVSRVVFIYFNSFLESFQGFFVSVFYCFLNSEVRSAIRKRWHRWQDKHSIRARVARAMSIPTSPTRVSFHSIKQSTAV

[2] = target: T1, Corticotropin-releasing factor receptor 1; assay: Inhibition of [125I]sauvagine binding to corticotropin releasing factor receptor 1 expressed in LtK- cells; format: cell-based
[3] = Total body clearance in rat following administration of 10 mg/kg, p.o. and 10 mg/kg, i.v.; format: ADME, organism-based; conditions: in vivo, iv
Procedure, shortened: (§1)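 Male Sprague Dawley rats were given one compound intravenously via tail vein and by oral gavage (N = 3/time point), dosed in purified water at 2 mL/kg. Terminal blood and brain were taken at set times for composite sampling. Plasma was acetonitrile-precipitated and analysed by LC-MS/MS (LLOQ 5 ng/mL). Parameters came from a noncompartmental model.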

[4] = target: Corticotropin releasing factor receptor (Rattus norvegicus, UniProt P47866+P35353); assay: Inhibition of corticotropin releasing factor stimulated adrenocorticotropic hormone release from rat pituitary cells; format: functional, cell-based; conditions: pituitary gland cell
Procedure, shortened: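 Pituitaries from 7-week-old female Sprague Dawley rats were digested with collagenase and plated at 40 000 cells/well in 3% FCS/BBM-T for 2-3 days. Compound (1 pM–1 µM) was added with 0.5 nM r/hCRF for 4 h at 37 °C. ACTH in the medium was measured by RIA, and IC50 was obtained by nonlinear curve fitting.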

[5] = Half life in rat following administration of 10 mg/kg, p.o. and 10 mg/kg, i.v.; format: ADME, organism-based; conditions: in vivo; procedure, shortened: as §1
[6] = Volume of distribution in rat following administration of 10 mg/kg, p.o. and 10 mg/kg, i.v.; format: ADME, organism-based; conditions: in vivo, iv; procedure, shortened: as §1
[7] = Bioavailability in rat (dose 10 mg/kg p.o. and 10 mg/kg, i.v.); format: ADME, organism-based; conditions: in vivo, po; procedure, shortened: as §1
[8] = Total body clearance in rat following administration of 10 mg/kg, p.o. and 10 mg/kg i.v.; format: ADME, organism-based; conditions: in vivo, iv; procedure, shortened: as §1
[9] = Bioavailability in rat following administration of 10 mg/kg, p.o. and 10 mg/kg i.v.; format: ADME, organism-based; conditions: in vivo, po; procedure, shortened: as §1
[10] = Half life in rat following administration of 10 mg/kg, p.o. and 10 mg/kg i.v.; format: ADME, organism-based; conditions: in vivo; procedure, shortened: as §1
[11] = Half life in rat following administration of 10 mg/kg, p.o. and 5 mg/kg, i.v.; format: ADME, organism-based; conditions: in vivo; procedure, shortened: as §1
[12] = Bioavailability in rat following administration of 10 mg/kg, p.o. and 5 mg/kg, i.v.; format: ADME, organism-based; conditions: in vivo, po; procedure, shortened: as §1
[13] = Volume of distribution in rat following administration of 10 mg/kg, p.o. and 5 mg/kg, i.v.; format: ADME, organism-based; conditions: in vivo, iv; procedure, shortened: as §1
[14] = Total body clearance in rat following administration of 10 mg/kg, p.o. and 5 mg/kg, i.v.; format: ADME, organism-based; conditions: in vivo, iv; procedure, shortened: as §1
[15] = Total body clearance in rat following administration of 2 mg/kg, p.o. and 1 mg/kg, i.v.; format: ADME, organism-based; conditions: in vivo, iv
Procedure, shortened: (§2)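 Cassette study in male Sprague Dawley rats: five compounds were co-administered at 2 mg/kg po (gavage) and by tail-vein iv (N = 3/time point), in purified water at 2 mL/kg. Composite terminal plasma sampling was used. Plasma was acetonitrile-precipitated for LC-MS/MS (LLOQ 5 ng/mL). Parameters came from a noncompartmental model.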

[16] = Bioavailability in rat (dose 2 mg/kg p.o. and 1 mg/kg, i.v.); format: ADME, organism-based; conditions: in vivo, po; procedure, shortened: as §2
[17] = Volume of distribution in rat following administration of 2 mg/kg, p.o. and 1 mg/kg, i.v.; format: ADME, organism-based; conditions: in vivo, iv; procedure, shortened: as §2
[18] = Half life in rat following administration of 2 mg/kg, p.o. and 1 mg/kg, i.v.; format: ADME, organism-based; conditions: in vivo; procedure, shortened: as §2

SMILES: CCCC(CCC)N1CCc2c3c1cc(C)nc3nn2-c1ccc(Cl)cc1Cl
- Ki [1]: Not Active

SMILES: CCCC(CCC)N1CCc2cn(-c3ccc(C)cc3)c3nc(C)cc1c23
- Ki [2]: 30 nM

SMILES: CCCC(CCC)N1CCc2cn(Cc3ccc(Cl)cc3C)c3nc(C)cc1c23
- Ki [2]: 1900 nM

SMILES: CCC(COC)N1CCc2cn(-c3ccc(Cl)cc3C#N)c3nc(C)cc1c23 (stereo unspecified)
- Ki [2]: 40 nM

SMILES: COCC(COC)N1CCc2cn(-c3ccc(Cl)cc3C#N)c3nc(C)cc1c23
- Ki [2]: 120 nM

SMILES: CCCC(CCC)N1CCc2cn(-c3ccccc3OC)c3nc(C)cc1c23
- Ki [2]: 55 nM

SMILES: CCC(CC)N1CCc2cn(-c3ccc(Cl)cc3C#N)c3nc(C)cc1c23
- Ki [2]: 62 nM

SMILES: CCCC(CCC)N1CCc2cn(-c3ccc(S(C)(=O)=O)cc3Cl)c3nc(C)cc1c23
- clearance [3]: 152 mL/min/kg
- Ki [2]: 13 nM
- IC50 [4]: 250 nM
- half-life [5]: 5 h
- Vd [6]: 66 L/kg
- bioavailability [7]: 74%

SMILES: CCCC(CCC)N1CCc2cn(-c3ccc(OC)cc3C)c3nc(C)cc1c23
- clearance [3]: 107 mL/min/kg
- Ki [2]: 6.5 nM
- IC50 [4]: 39 nM
- half-life [5]: 5.7 h
- Vd [6]: 53 L/kg
- bioavailability [7]: 18%

SMILES: CCCC(CCC)N1CCc2cn(-c3ccc(Cl)cc3C#N)c3nc(C)cc1c23
- Ki [2]: 13 nM

SMILES: Cc1cc2c3c(cn(-c4ccc(Cl)cc4C#N)c3n1)CCN2C
- Ki [1]: Not Active

SMILES: CCCCN1CCc2cn(-c3ccc(Cl)cc3C#N)c3nc(C)cc1c23
- Ki [2]: 49 nM

SMILES: CCCC(CCC)N1CCc2cn(-c3ccc(C#N)cc3Cl)c3nc(C)cc1c23
- Ki [2]: 7.2 nM

SMILES: CCC(COC)N1CCc2cn(-c3c(C)cc(Cl)cc3C)c3nc(C)cc1c23 (stereo unspecified)
- clearance [15]: 87 mL/min/kg
- bioavailability [16]: 66%
- Ki [2]: 16 nM
- IC50 [4]: 27 nM
- Vd [17]: 19 L/kg
- half-life [18]: 2.5 h

SMILES: CCCC(CCC)N1CCc2cn(-c3cccc(OC)c3)c3nc(C)cc1c23
- Ki [2]: 190 nM

The remaining compounds from weak to strong by Ki [2], led by results:

- clearance [15]: 28 mL/min/kg
- bioavailability [16]: 76%
- Ki [2]: 6 nM
- IC50 [4]: 48 nM
- Vd [17]: 80 L/kg
- half-life [18]: 33 h
SMILES: CCC(CC)N1CCc2cn(-c3ccc(OC(F)(F)F)cc3C)c3nc(C)cc1c23

- clearance [3]: 70 mL/min/kg
- Ki [2]: 5.4 nM
- IC50 [4]: 29 nM
- half-life [5]: 10 h
- Vd [6]: 62 L/kg
- bioavailability [7]: 50%
SMILES: CCCC(CCC)N1CCc2cn(-c3ccc(OC)nc3OC)c3nc(C)cc1c23

- Ki [2]: 4.2 nM
SMILES: CCCC(CCC)N1CCc2cn(-c3ccc(Cl)cc3Cl)c3nc(C)cc1c23

- Ki [2]: 3.5 nM
- IC50 [4]: 14 nM
- clearance [8]: 70 mL/min/kg
- bioavailability [9]: 24%
- half-life [10]: 6.3 h
- Vd [6]: 38 L/kg
SMILES: CCCC(CCC)N1CCc2cn(-c3ccc(C)cc3Cl)c3nc(C)cc1c23

- Ki [2]: 3.1 nM
SMILES: CCCCN(CC)c1nc(C)nc2c1c(C)c(C)n2-c1c(C)cc(C)cc1C [ANTALARMIN]

- half-life [11]: 12 h
- bioavailability [12]: 7%
- Vd [13]: 44 L/kg
- Ki [2]: 2.9 nM
- IC50 [4]: 6.8 nM
- clearance [14]: 43 mL/min/kg
SMILES: CCCC(CCC)N1CCc2nn(-c3ccc(Cl)cc3Cl)c3nc(C)cc1c23
